These results are taken from ChEMBL document CHEMBL3132745, “Synthesis and Antimicrobial Activities of His(2-aryl)-Arg and Trp-His(2-aryl) Classes of Dipeptidomimetics” (Medchemcomm, 2014).

Converted amounts (≈) assume the structure as drawn. The source made the active and inactive calls. The rule behind the calls is not given here. Residues, ends and D or L forms follow the SMILES beside them.

One data set relates to Cryptococcus neoformans. Kind of data set: Antifungal activity against Cryptococcus neoformans ATCC 90113 assessed as growth inhibition after 70-74 hrs by CLSI method. The class given is functional, organism-based.
The test system of another data set is Pichia kudriavzevii. Kind of data set: Antifungal activity against Candida krusei assessed as growth inhibition. The class given is functional, organism-based.
In the next data set the test system is SK-OV-3. Kind of data set: Cytotoxicity against human SKOV3 cells assessed as cell viability after 48 hrs by neutral red uptake assay. The class given is cell-based. Particulars: sk-ov-3, 48 h. In short, it runs like this:
(§1)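 Neutral red uptake assay on human cancer lines (SK-MEL, KB, BT-549, SK-OV-3) and noncancerous mammalian cells (VERO, LLC-PK1). Highest tested concentration was 10 µg/mL.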

The test system of a further data set is Vero. Kind of data set: Cytotoxicity against african green monkey Vero cells assessed as cell viability after 48 hrs by neutral red uptake assay. It counts as cell-based. Particulars: chlorocebus sabaeus. In short, it runs like this:
as §1

A further data set concerns SK-MEL. Kind of data set: Cytotoxicity against human SK-MEL cells assessed as cell viability after 48 hrs by neutral red uptake assay. It counts as cell-based. Summed up: as §1
The next data set deals with Candida albicans. Kind of data set: Antifungal activity against Candida albicans assessed as growth inhibition. It counts as functional, organism-based.
The subject of another data set is BT-549. Kind of data set: Cytotoxicity against human BT549 cells assessed as cell viability after 48 hrs by neutral red uptake assay. The class given is cell-based. The settings on record: bt-549, 48 h. Summed up: as §1
A further data set deals with LLC-PK1. Kind of data set: Cytotoxicity against pig LLC-PK1 cells assessed as cell viability after 48 hrs by neutral red uptake assay. It counts as cell-based, Sus scrofa. Particulars: llc-pk1, 48 h. In short, it runs like this: as §1
The test system of a further data set is Aspergillus fumigatus. Kind of data set: Antifungal activity against Aspergillus fumigatus assessed as growth inhibition. It counts as functional, organism-based.
The subject of a further data set is Nakaseomyces glabratus. Kind of data set: Antifungal activity against Candida glabrata assessed as growth inhibition. The class given is functional, organism-based.
A further data set relates to KB. Kind of data set: Cytotoxicity against human KB cells assessed as cell viability after 48 hrs by neutral red uptake assay. The class given is cell-based. In short, it runs like this: as §1
For the next data set, the system named is Escherichia coli. Kind of data set: Antibacterial activity against Escherichia coli ATCC 35218 assessed as growth inhibition after 16-20 hrs by CLSI method. It counts as functional, organism-based.

For orientation: IC50 means the point on the concentration scale where inhibition reaches its midpoint. For the molecule `COC(=O)[C@H](Cc1c[nH]c(-c2ccc(C)cc2)n1)NC(=O)[C@H](Cc1c[nH]c2ccccc12)NC(=O)OC(C)(C)C`, in the data set with Cryptococcus neoformans, the IC50 entry is given as “Not Active”. Besides, the MFC result in the data set on Cryptococcus neoformans is “inactive”. Besides, the MIC entry with Cryptococcus neoformans was “inactive”. Besides, the “growth inhibition (GI)” value in the data set on Pichia kudriavzevii, in the data set with Candida albicans, with Aspergillus fumigatus, in the data set on Nakaseomyces glabratus and with Escherichia coli was “inactive” throughout. The Activity with SK-OV-3, in the data set on Vero, in the data set with SK-MEL, in the data set with BT-549, in the data set with LLC-PK1 and in the data set on KB was greater than 10 µg/mL each time.

As to `COC(=O)[C@H](Cc1c[nH]c(-c2ccc(C)cc2)n1)NC(=O)[C@@H](N)Cc1c[nH]c2ccccc12`, the MFC entry in the data set with Cryptococcus neoformans is “inactive”. Also, the MIC result in the data set on Cryptococcus neoformans is “inactive”. The half-maximal inhibitory concentration (IC50) in the data set with Cryptococcus neoformans (Cryptococcus neoformans, ATCC 90113, read-out: IC50) was 11.9 µg/mL (≈ 26.7 µM). The “growth inhibition (GI)” value in the data set with Pichia kudriavzevii, with Candida albicans, in the data set on Aspergillus fumigatus, in the data set with Nakaseomyces glabratus and with Escherichia coli was “inactive” each time. Moreover, the Activity in the data set with SK-OV-3, with Vero, in the data set on SK-MEL, in the data set on BT-549, in the data set on LLC-PK1 and in the data set on KB was greater than 10 µg/mL each time.

Regarding `COC(=O)[C@H](CCCNC(=N)N)NC(=O)[C@@H](N)Cc1c[nH]c(-c2ccc(OC)cc2)n1`, the IC50 result in the data set with Cryptococcus neoformans is on record as “Not Active”. The MFC entry in the data set with Cryptococcus neoformans is “inactive”. In the data set with Cryptococcus neoformans, the MIC result is “inactive”. Besides, the “growth inhibition (GI)” value with Pichia kudriavzevii, in the data set on Candida albicans, in the data set with Aspergillus fumigatus, in the data set on Nakaseomyces glabratus and in the data set on Escherichia coli was “inactive” throughout. The Activity in the data set with SK-OV-3, in the data set on Vero, in the data set with SK-MEL, in the data set with BT-549, in the data set with LLC-PK1 and in the data set on KB was greater than 10 µg/mL throughout.

As for `COC(=O)[C@H](CCCNC(=N)N)NC(=O)[C@@H](N)Cc1c[nH]cn1` (H-His-Arg-OMe), in the data set with Cryptococcus neoformans, the IC50 entry is listed as “Not Active”. Besides, in the data set on Cryptococcus neoformans, the MFC result was “inactive”. Also, the MIC entry in the data set on Cryptococcus neoformans is “inactive”. The “growth inhibition (GI)” value with Pichia kudriavzevii, in the data set with Candida albicans, with Aspergillus fumigatus, in the data set on Nakaseomyces glabratus and in the data set on Escherichia coli was “inactive” throughout. Also, the Activity in the data set on SK-OV-3, in the data set with Vero, with SK-MEL, in the data set with BT-549, in the data set on LLC-PK1 and in the data set on KB was greater than 10 µg/mL in each case.

Regarding `CC(C)(C)OC(=O)N[C@@H](Cc1c[nH]c2ccccc12)C(=O)N[C@@H](Cc1c[nH]c(-c2ccccc2)n1)C(=O)NCc1ccccc1`, in the data set with Cryptococcus neoformans, the IC50 result was “Not Active”. The MFC result in the data set with Cryptococcus neoformans is “inactive”. The MIC result in the data set on Cryptococcus neoformans was “inactive”. Moreover, the “growth inhibition (GI)” value in the data set with Pichia kudriavzevii, in the data set on Candida albicans, in the data set with Aspergillus fumigatus, in the data set with Nakaseomyces glabratus and with Escherichia coli was “inactive” throughout. In addition, the Activity in the data set with SK-OV-3, in the data set on Vero, in the data set on SK-MEL, in the data set with BT-549, with LLC-PK1 and in the data set on KB was greater than 10 µg/mL in each case.
